Bioassay records deposited in PubChem by Sanford-Burnham Center for Chemical Genomics.
Sampled rows, rich in hits. Any-hit rate of the full collection: about 2.4%.
LMPTP inh: blocks human LMPTP phosphatase; P24666; recombinant LMPTP-A, OMFP fluorogenic substrate, fluorescence intensity; inhibition, % at 20 µM; 360,000 compounds, 0.22% hits; AID 651560;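 active means compounds that cut the enzyme signal by at least half of the control window in the single-dose screen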;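 further: plate controls were DMSO wells with enzyme plus substrate for no effect and substrate without enzyme for full effect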
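Assay system: LMPTP-A phosphatase enzyme | Input: 0.625 nM enzyme | Also added: Fluorogenic phosphatase substrate OMFP at 400 µM final | Compound dosing: One test concentration per compound, 20 µM, with 3% DMSO overall | Schedule: 50 min enzyme reaction at room temperature, protected from light | Signal: Fluorescence intensity | Benchmarks: no-enzyme and uninhibited controls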
NadD inh: inhibitors of Staphylococcus aureus NadD; purified NadD enzyme, colorimetric absorbance read-out; inhibition, % at 20 µM; 360,000 compounds, 0.78% hits; AID 602399; in the data active means inhibition above about 26%
Scp1 inh: blocks human Scp-1 phosphatase activity. inhibition, % at 20 µM. 340,000 compounds, 0.88% hits. Q9GZU7. Recombinant Scp1, phosphopeptide, malachite green phosphate absorbance. AID 493091;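 active means inhibition above about 50% at 20 µM, limit read from the data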;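 further: plate controls were DMSO wells with enzyme for no effect and wells lacking enzyme for full effect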
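System: SCP-1 catalytic domain; Reagent: Phospho 17-mer peptide substrate; Doses: one concentration, 20 µM, with 1.0% DMSO; Incubation: 45 min room-temperature reaction, 5 min colour, 30 min stabiliser; Signal: Phosphate-binding colour reagent, absorbance read at 630 nm.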
STEP block: blocks human striatal-enriched tyrosine phosphatase; recombinant STEP, OMFP fluorogenic substrate, fluorescence; inhibition, % at 20 µM; 360,000 compounds, 0.25% hits; AID 588621;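 active means inhibition at 20 µM, scaled per plate between control wells, above about 37%, limit read from the data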;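 further: 0% = DMSO with enzyme and substrate and 100% = substrate only without enzyme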
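System: STEP phosphatase, cell-free reaction; Buffer or medium: Bis-Tris pH 6.0 buffer with DTT, detergent; Incubation: 20 min at room temperature, dark; Measured by: fluorescence, 480/540 nm.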
DNMT1 block: DNMT1 (human) enzyme inhibition; DNMT1 molecular beacon, Hinp1I cleavage, fluorescence; inhibition (reported as % activation of signal), % at 10 µM; 360,000 compounds, 0.83% hits; AID 588458; in the data active means inhibition above about 50%
SUMO1 PPI mod: modulators of human SUMO1-mediated protein-protein interactions; SUMO1 binding to a labelled peptide, TR-FRET, 1 h; inhibition, % at 20 µM; 360,000 compounds, 0.33% hits; AID 602429; in the data active means inhibition above about 37%
* = called active by the depositor; i = inactive; nt = not tested or not shown; + = active, no number; ! = not active in a repeat.

SMILES | LMPTP inh | NadD inh | Scp1 inh | STEP block | DNMT1 block | SUMO1 PPI mod
N=C1/C(=C\c2ccc(OC(=O)c3ccco3)cc2)C(=O)N=C2SC(N3CCCCC3)=NN12 | 2 | 28 | 13 | 2 | 5 | 4
Cc1ccc([N+](=O)[O-])cc1N=Nc1c(-c2ccc([N+](=O)[O-])cc2)[nH]n(C(N)=S)c1=O | 27 | 53* | 63* | 9 | 21 | 18
Brc1cc2c(cc1C1Nc3ccccc3C3C=CCC31)OCO2 (centres undefined) | 3 | 19 | 1 | 1 | -27 | -3
O=C(c1cccc(F)c1)N1CCN(Cc2ccc3c(c2)OCO3)CC1 | -1 | -2 | -10 | -2 | -1 | 0
O=C(NCc1ccco1)C1CC(c2ccc(C(F)(F)F)cc2)=NO1 (centres undefined) | 0 | -5 | -6 | 1 | 21 | 12
O=C(CSc1nc2ccccc2c(=O)[nH]1)c1ccc(O)c(O)c1 | 18 | -2 | 55* | 2 | 14 | 22
CCn1c(SC(C)C(=O)O)nc2sc3c(c2c1=O)CCC3 (centres undefined) | 15 | 3 | 78* | 10 | 90* | 13
N#Cc1c(NC(=S)NC(=O)c2ccccc2)sc2c1CCCC2 | 13 | 4 | -9 | -1 | 1 | 6
C/C(=N\Nc1ccccc1[N+](=O)[O-])c1ccc(N2CCOCC2)cc1 | 0 | 1 | -1 | 5 | -3 | -10
CC(/C=C1\SC(=S)N(NC(=O)c2ccc(C)cc2)C1=O)=C\c1ccccc1 | 2 | 30* | 0 | 2 | 4 | 7
C[C@@H](NC(=O)c1nc[nH]c1C(=O)N[C@H](C)c1ccccc1)c1ccccc1 | 0 | 6 | -2 | 0 | 3 | -2
c1cncc(-c2nc(NCC3CCCO3)c3ccccc3n2)c1 (centres undefined) | 12 | 0 | 4 | -2 | 2 | 4
CC(=O)OC[C@]12CC[C@H]3[C@@](C)(CC[C@H]4C(C)(C)CCC[C@]34C)[C@@H]1CC(C1=CC(=O)OC1O)O2 (some centres undefined) | 4 | 32* | nt | 1 | 58* | 74*
COc1cccc(C(=O)NC(=S)Nc2nnn(C)n2)c1 | 0 | 23 | -2 | -3 | 10 | 1
CC(=O)Nc1cccc(-c2ccnc3c2CC(C(=O)NC(C)C)O3)c1 (centres undefined) | 0 | -2 | nt | -2 | 4 | 4
Cc1c(Br)c(O)c(Br)c(O)c1/C=N/n1c(-c2ccccc2)n[nH]c1=S | -1 | 1 | 90* | 1 | 1 | 11
CC[n+]1c(/C=C(\C)SC)sc2ccccc21 | 2 | -3 | 0 | 3 | 3 | -3
O=C(CN1C(=O)C2CC=CCC2C1=O)Nc1ccccc1N1CCCC1 (centres undefined) | 0 | -1 | -2 | 0 | 1 | 2
N/C(=N\OC(=O)c1ccc(OCC(F)(F)F)nc1)c1ccc(Cl)cc1 | -2 | 0 | -10 | 1 | 8 | 8
C=CCc1cccc2cc(C(=O)Nc3ccc(F)cc3)c(=O)oc12 | 0 | 3 | -8 | 1 | 9 | 1
COc1ccc(NC(=O)Nc2cccc3c2O[C@H](CN(C)C(=O)Nc2ccccc2)[C@@H](C)CN([C@H](C)CO)C3=O)cc1 | 0 | 2 | -8 | -2 | -1 | 4
COC(=O)c1ccc(-c2nc(CN3CCC(C(=O)N4CCOCC4)CC3)c(C)o2)cc1 | -1 | 1 | -2 | -1 | -1 | -6
Cc1[nH][nH]c(=O)c1C(c1c(C)[nH][nH]c1=O)c1cn(Cc2ccc(Cl)c(Cl)c2)c2ccccc12 | 3 | 37* | -1 | 1 | 30 | 14
COc1ccc(C(=O)Nn2c(SCc3ccc([N+](=O)[O-])cc3)nc3ccccc3c2=O)cc1 | -1 | 33* | -12 | 4 | -5 | -5
O=C(Nc1ccc(Cl)cc1Cl)c1ccc2ncsc2c1 | 0 | -6 | -13 | -2 | -2 | -5
SMILES | LMPTP inh | NadD inh | Scp1 inh | STEP block | DNMT1 block | SUMO1 PPI mod
CN(C)c1ccc(C(=O)C=Cc2ccc([N+](=O)[O-])cc2)cc1 | 55* | 5 | nt | 12 | 34 | -14
O=C(COC(=O)c1ccc(-c2cnc3ccccc3n2)cc1)c1ccccc1 | -1 | -4 | -10 | -2 | 9 | 41*
N=C1/C(=C\c2ccc(OC(=O)c3ccc(F)cc3)cc2)C(=O)N=C2SC(N3CCCC3)=NN12 | 1 | 51* | 24 | 2 | 19 | 13
COC(=O)/C(C#N)=C/c1c(N2CCN(c3ccccc3)CC2)nc2ccccn2c1=O | 1 | 0 | -9 | 0 | -3 | -25
CN(C)N1C(N)=C(C#N)C(c2cccs2)C2=C1CCCC2=O (centres undefined) | 1 | -2 | 7 | 0 | -4 | -2
Cc1ccc(S(=O)(=O)NC(CC(C)C)C(=O)NCC(c2ccco2)N2CCCCC2)cc1 (centres undefined) | -8 | 0 | 4 | -2 | -4 | -33
CCN(CC)c1ccc(-c2nn3c(-c4n[nH]c5c4CCC5)nnc3s2)cc1 | 10 | 54* | 15 | 10 | 23 | -6
O=C(Nc1ccccc1-c1nc2ccccc2[nH]1)c1ccc(S(=O)(=O)N2CCCCC2)cc1 | 0 | -2 | -2 | 47* | -2 | 10
O=C1CSC(c2cn(-c3ccccc3)nc2-c2cc3ccccc3oc2=O)N1Cc1ccccc1 (centres undefined) | 3 | 15 | -18 | 6 | -7 | 55*
Cc1cc2nc3ccc(=[N+](C)C)cc-3sc2cc1N | 32 | -6 | -28 | 3 | 57* | 54*
COCOCCn1cc(CN2CCS(=O)(=O)N(Cc3ccc(-c4ccc(Cl)nc4)cc3)C(C(C)C)C2=O)nn1 (centres undefined) | 1 | 3 | nt | 0 | -4 | 9
Cc1ccc(-n2ncc3c(=O)[nH]c(SCC(=O)N4CCC(C)CC4)nc32)cc1C | 1 | 13 | 3 | -1 | -2 | 41*
Cc1cc2c(c(=O)o1)C(C(C)C)C(C#N)=C(N)O2 (centres undefined) | -1 | 1 | 1 | 0 | 1 | -1
COc1ccc(C(=O)Nn2c(SCC(=O)c3ccccc3)nc3ccccc3c2=O)cc1 | 0 | 16 | -16 | 0 | -3 | 34
Cc1cc(Nc2ccccc2C(=O)O)n(-c2cccc(Cl)c2)n1 | -1 | 2 | -7 | -1 | 2 | 42*
O=C1c2ccccc2C(=O)c2c(O)c(O)cc(O)c21 | 66* | 14 | 76* | 24 | 79* | 36
Nc1ccc(C(=O)Nc2nc3ccccc3s2)cc1 | -1 | 0 | 60* | 0 | -4 | 2
O=C(CSc1nncs1)NC(=O)NCc1ccco1 | 0 | -4 | -6 | -2 | -3 | -1
C/C=C/c1ccc(OCCCCOc2c(OC)cccc2OC)c(OC)c1 | 3 | -1 | -13 | 4 | -6 | -2
O=C(O)[C@@H]1[C@H]2C[C@H]3c4[nH]c5ccccc5c4CCN3C[C@@H]2CC[C@@H]1O | 60* | 16 | -9 | -2 | 21 | 25
CCOCCCNC(=O)c1ccccc1Br | -1 | 8 | -7 | -4 | 0 | -1
COC(=O)c1ccc(/C=N/NC(=O)C2CC(=O)N(c3ccc(OC)cc3)C2)cc1 (centres undefined) | -1 | 2 | 11 | 0 | 1 | -12
O=C(N/N=C/c1cccc([N+](=O)[O-])c1)c1cc(-c2ccc3c(c2)OCO3)n[nH]1 | 5 | 19 | 11 | 4 | 49 | 73*
